Screens from PubChem.
Only some compounds are listed: those with a hit (about 1.9% of all), similar ones and a draw of the others.
SR-BI DiI inh = blocks mouse SR-BI lipid uptake from DiI-HDL | Q61009 | ldlA[mSR-BI] CHO cells, DiI-HDL uptake fluorescence, 3 h | inhibition, % at 12.5 µM | 320,000 compounds, 0.96% hits | AID 488896;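 active means mean replicate inhibition of at least 70% and a set share of replicates each scoring 70 or more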;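 further: 0% = median of neutral control wells and 100% = median of positive control wells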
GRK2 inh = human GRK2 inhibition via aptamer displacement. 330,000 compounds, 0.59% hits. inhibition of aptamer binding, % at 10 µM. P25098. bead flow cytometry, FAM-aptamer displacement from GRK2;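 active means inhibition of aptamer binding above 40%, roughly 3 SD of noise, on plates passing a quality check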;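 further: median bead fluorescence of bound FAM aptamer so fluorescent compounds give negative values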
SR-BI uptake up = activators of SR-BI mediated HDL lipid uptake | 320,000 compounds, 0.096% hits | CHO ldlA[mSR-BI] cells, DiI-HDL uptake fluorescence, 3 h; 100 = double the neutral-control signal | activation, % at 12.5 µM;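 active means mean replicate activation of at least 60% and every replicate at or above 60%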;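 further: 0% = median plate neutral-control signal and 100% = twice that signal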
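Material – SR-BI-overexpressing, LDLR-lacking CHO cells · Medium – BSA-supplemented, HEPES-buffered Ham's F12, pH 7.4 · Doses – single concentration · Times – compound with DiI-HDL co-incubation, 3 h at 37 °C · Measured by – bottom-read fluorescence, 550/595 nm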
Rin1 Abl inh = blocks binding of human Rin1 to Abl; inhibition, % at 7.35 µM; 360,000 compounds, 0.4% hits; TR-FRET Rin1/Abl binding, biochemical; AID 588664; in the data active means inhibition above about 5%, passing the limit was not always enough
Target sequence (P00519 whole entry, looked up): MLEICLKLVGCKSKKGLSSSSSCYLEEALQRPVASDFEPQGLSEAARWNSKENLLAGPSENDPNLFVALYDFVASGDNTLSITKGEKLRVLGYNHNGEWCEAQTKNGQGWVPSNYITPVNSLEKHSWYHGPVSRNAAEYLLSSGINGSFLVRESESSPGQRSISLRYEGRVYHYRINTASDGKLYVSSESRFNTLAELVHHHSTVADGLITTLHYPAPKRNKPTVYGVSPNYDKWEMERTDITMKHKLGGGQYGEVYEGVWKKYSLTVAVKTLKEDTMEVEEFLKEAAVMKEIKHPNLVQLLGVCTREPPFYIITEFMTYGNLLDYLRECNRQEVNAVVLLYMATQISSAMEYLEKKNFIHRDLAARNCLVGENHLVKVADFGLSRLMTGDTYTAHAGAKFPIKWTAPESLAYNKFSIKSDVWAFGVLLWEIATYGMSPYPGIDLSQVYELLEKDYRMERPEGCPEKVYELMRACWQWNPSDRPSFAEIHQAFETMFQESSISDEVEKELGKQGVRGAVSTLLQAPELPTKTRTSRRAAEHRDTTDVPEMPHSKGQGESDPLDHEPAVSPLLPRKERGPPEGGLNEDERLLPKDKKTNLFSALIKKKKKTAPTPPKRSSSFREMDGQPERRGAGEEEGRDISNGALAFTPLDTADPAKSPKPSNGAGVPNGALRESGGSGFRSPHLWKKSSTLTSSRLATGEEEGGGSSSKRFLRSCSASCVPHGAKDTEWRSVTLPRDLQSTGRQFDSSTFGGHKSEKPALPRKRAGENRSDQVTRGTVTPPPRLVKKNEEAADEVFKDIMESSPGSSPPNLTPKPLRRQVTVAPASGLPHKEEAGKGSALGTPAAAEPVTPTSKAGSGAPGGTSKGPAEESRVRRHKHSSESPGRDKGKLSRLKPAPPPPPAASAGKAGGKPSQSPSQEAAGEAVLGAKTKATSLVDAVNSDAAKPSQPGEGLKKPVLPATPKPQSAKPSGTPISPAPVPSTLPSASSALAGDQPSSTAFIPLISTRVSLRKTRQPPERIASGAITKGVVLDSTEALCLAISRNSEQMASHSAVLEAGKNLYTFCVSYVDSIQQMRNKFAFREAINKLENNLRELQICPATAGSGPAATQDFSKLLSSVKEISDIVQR
Target sequence (Q13671 whole entry, looked up): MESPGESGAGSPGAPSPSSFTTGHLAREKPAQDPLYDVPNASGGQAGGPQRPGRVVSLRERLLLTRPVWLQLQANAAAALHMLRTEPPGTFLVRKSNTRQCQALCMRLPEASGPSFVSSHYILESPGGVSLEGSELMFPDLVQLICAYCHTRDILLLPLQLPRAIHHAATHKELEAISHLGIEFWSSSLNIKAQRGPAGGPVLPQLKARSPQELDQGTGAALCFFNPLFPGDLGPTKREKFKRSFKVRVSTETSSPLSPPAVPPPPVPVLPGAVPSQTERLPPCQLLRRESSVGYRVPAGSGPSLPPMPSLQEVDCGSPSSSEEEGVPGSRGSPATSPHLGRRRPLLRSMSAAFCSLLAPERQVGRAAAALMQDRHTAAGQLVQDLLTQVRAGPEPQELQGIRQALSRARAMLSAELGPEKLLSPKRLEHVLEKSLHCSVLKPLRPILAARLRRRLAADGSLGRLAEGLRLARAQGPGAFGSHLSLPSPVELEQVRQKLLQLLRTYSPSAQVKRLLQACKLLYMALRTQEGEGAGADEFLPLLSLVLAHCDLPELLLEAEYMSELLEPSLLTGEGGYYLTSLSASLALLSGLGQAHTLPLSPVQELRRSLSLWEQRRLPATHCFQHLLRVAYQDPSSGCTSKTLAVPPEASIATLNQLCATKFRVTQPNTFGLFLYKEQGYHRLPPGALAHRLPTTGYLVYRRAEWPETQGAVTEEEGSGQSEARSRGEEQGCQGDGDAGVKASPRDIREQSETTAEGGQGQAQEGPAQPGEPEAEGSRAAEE
Rin1 Abl conf = confirmation of inhibitors of human Rin1-Abl interaction; inhibition, % at 7.35 µM; shares compounds with Rin1 Abl inh; TR-FRET Rin1-Abl binding, purified proteins; 1,300 compounds, 49% hits
GFP quencher = counter-screen for Rin1-Abl inhibitors: GFP fluorescence quenchers; shares compounds with Rin1 Abl inh; inhibitors/quenchers counterscreen; inhibition, % at 6.75 µM; 1,300 compounds, 8.5% hits; AID 602125;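 further: ABL1-eGFP fusion protein alone without its partner RIN1-SBP; 0% = protein with vehicle and 100% = wells lacking protein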
* hit, by the source's call. Unless noted, no stated cut-off is given here; in the data, active means inhibition above about 6.5%; inactive means the rest.

`O=C(Cn1ccc(NC(=O)OCc2ccccc2)nc1=O)NCCN1CCOCC1` gave SR-BI DiI inh -12, GRK2 inh 2, SR-BI uptake up 12 and Rin1 Abl inh 4.
Screening CCOC(=O)N1CCC2(CC1)C(C#N)=C(N)OC1=C2C(=O)CC(C)C1 (stereo not drawn) returned SR-BI DiI inh -2, GRK2 inh 0, SR-BI uptake up 2, Rin1 Abl inh 17*, Rin1 Abl conf 0 and GFP quencher -2.
COc1cc(/C=C2\CC/C(=C\c3cc(OC)c(O)c(OC)c3)C2=O)cc(OC)c1O was read as SR-BI DiI inh 49, GRK2 inh 15, SR-BI uptake up -49, Rin1 Abl inh 30*, Rin1 Abl conf 34* and GFP quencher 24*.
`CSCCC(NS(=O)(=O)Cc1ccccc1)C(=O)NNc1ccccc1` (stereo not drawn) gave Rin1 Abl inh 4.
For CCOc1ccccc1C=NNC(=O)C(=O)NN=Cc1ccccc1OCC the results were SR-BI DiI inh 25, SR-BI uptake up -25 and Rin1 Abl inh 3.
Cc1c(C(=O)OC2CCC(C)CC2)[nH]c2c1C(=O)CCC2 (stereo not drawn) was read as SR-BI DiI inh -6, GRK2 inh 1, SR-BI uptake up 6 and Rin1 Abl inh -3.
NC(CO)C(=O)NNCc1ccc(O)c(O)c1O (stereo not drawn) was read as SR-BI DiI inh 2, GRK2 inh 3, SR-BI uptake up -2, Rin1 Abl inh 37*, Rin1 Abl conf 29* and GFP quencher 6.
C[C@@H]1O[C@@H](Oc2c(-c3cc(O)c(O)c(O)c3)oc3cc(O)cc(O)c3c2=O)[C@H](O)[C@H](O)[C@H]1O was read as SR-BI DiI inh -14, GRK2 inh 11, SR-BI uptake up 14, Rin1 Abl inh 44*, Rin1 Abl conf 45* and GFP quencher 17*.
`O=C1Nc2ccccc2N=C(c2ccccc2)c2ccccc21` gave GRK2 inh 0, Rin1 Abl inh 5.9*, Rin1 Abl conf 2 and GFP quencher -3.
For CC(=O)NC(c1ccccc1)c1cc(Cl)c2cccnc2c1O (stereo not drawn) the results were SR-BI DiI inh -45, GRK2 inh 1, SR-BI uptake up 45, Rin1 Abl inh 12*, Rin1 Abl conf 10* and GFP quencher 5.
Screening CC1(C(=O)NCc2ccccc2Br)CCN1Cc1csc2ccccc12 (stereo not drawn) returned Rin1 Abl inh -6.
